The text below walks through data of ChEMBL document CHEMBL1154048, “Design, synthesis and pharmacological evaluation of new 1-[3-(4-arylpiperazin-1-yl)-2-hydroxy-propyl]-3,3-diphenylpyrrolidin-2-one derivatives with antiarrhythmic, antihypertensive, and alpha-adrenolytic activity” (Eur J Med Chem, 2009).

For test [1], the system named is Rattus norvegicus. The test is described as follows: Hypotensive activity in normotensive Wistar rat assessed as systolic blood pressure at 5 mg/kg, iv after 5 mins (Rvb=139 +/- 0.6 mmHg). In kind it is functional, Artery.
Test [2] relates to Rattus norvegicus. The test can be described thus: Hypotensive activity in normotensive Wistar rat assessed as diastolic blood pressure at 5 mg/kg, iv after 60 mins (Rvb=120 +/- 1.7 mmHg). In kind it is functional, Artery.
Test [3] relates to Rattus norvegicus. The test can be described thus: Hypotensive activity in normotensive Wistar rat assessed as diastolic blood pressure at 5 mg/kg, iv after 10 mins (Rvb=120 +/- 1.7 mmHg). In kind it is functional, Artery.
Test [4] concerns Rattus norvegicus. The test is described as follows: Hypotensive activity in normotensive Wistar rat assessed as diastolic blood pressure at 5 mg/kg, iv after 30 mins (Rvb=120 +/- 1.7 mmHg). In kind it is functional, Artery.
For test [5], the system named is Rattus norvegicus. The test can be described thus: Hypotensive activity in normotensive Wistar rat assessed as systolic blood pressure at 5 mg/kg, iv after 10 mins (Rvb=139 +/- 0.6 mmHg). In kind it is functional, Artery.
Test [6] deals with Rattus norvegicus. The test is described as follows: Hypotensive activity in normotensive Wistar rat assessed as systolic blood pressure at 5 mg/kg, iv after 5 mins (Rvb=140.5 +/- 1.1 mmHg). In kind it is functional, Artery.
Test [7] has as its system Rattus norvegicus. The test can be described thus: Hypotensive activity in normotensive Wistar rat assessed as systolic blood pressure at 5 mg/kg, iv after 60 mins (Rvb=140.5 +/- 1.1 mmHg). In kind it is functional, Artery.
Test [8] deals with Rattus norvegicus. The test is described as follows: Hypotensive activity in normotensive Wistar rat assessed as diastolic blood pressure at 5 mg/kg, iv after 10 mins (Rvb=125.5 +/- 0.6 mmHg). In kind it is functional, Artery.
For test [9], the system named is Rattus norvegicus. The test is described as follows: Hypotensive activity in normotensive Wistar rat assessed as diastolic blood pressure at 5 mg/kg, iv after 60 mins (Rvb=125.5 +/- 0.6 mmHg). In kind it is functional, Artery.
Test [10] deals with Rattus norvegicus. The test can be described thus: Hypotensive activity in normotensive Wistar rat assessed as systolic blood pressure at 5 mg/kg, iv after 10 mins (Rvb=138 +/- 0.9 mmHg). In kind it is functional, Artery.
Test [11] concerns Rattus norvegicus. The test can be described thus: Hypotensive activity in normotensive Wistar rat assessed as systolic blood pressure at 5 mg/kg, iv after 60 mins (Rvb=138 +/- 0.9 mmHg). In kind it is functional, Artery.
Test [12] concerns Rattus norvegicus. The test can be described thus: Hypotensive activity in normotensive Wistar rat assessed as systolic blood pressure at 5 mg/kg, iv after 20 mins (Rvb=138 +/- 0.9 mmHg). In kind it is functional, Artery.
Test [13] relates to Rattus norvegicus. The test can be described thus: Hypotensive activity in normotensive Wistar rat assessed as diastolic blood pressure at 5 mg/kg, iv after 20 mins (Rvb=119 +/- 1.2 mmHg). In kind it is functional, Artery.
The species entered for test [14] is Rattus norvegicus. The test can be described thus: Selectivity for rat cerebral cortex alpha1 adrenergic receptor over rat cerebral cortex alpha2 adrenergic receptor. In kind it is tissue-based. The gist of the method:
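Rat cerebral cortex membranes were prepared in 50 mM Tris–HCl pH 7.6, homogenized and spun twice at 20 000 g. Competition was against [3H]prazosin 0.2 nM (α1) or [3H]clonidine 2 nM (α2), with 7–8 concentrations from 10^-11 to 10^-4 M. Nonspecific binding was defined with phentolamine for the prazosin assay. After filtration, binding was read by scintillation counting in duplicate. Ki was calculated by Cheng–Prusoff, and selectivity was compared from the α1 and α2 Ki values.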

For test [15], the system named is Rattus norvegicus. The test can be described thus: Hypotensive activity in normotensive Wistar rat assessed as systolic blood pressure at 5 mg/kg, iv after 10 mins (Rvb=142.5 +/- 3.6 mmHg). In kind it is functional, Artery.
A short description of test [16]: Selectivity ratio of Kb for alpha1B adrenoceptor in guinea pig spleen to Kb for Alpha-1D adrenoceptor in Wistar rat thoracic aorta. In kind it is tissue-based. The gist of the method: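 Isolated-tissue antagonism assays were run in guinea-pig spleen (α1B) and in endothelium-denuded ~4 mm thoracic aortic rings from male Wistar rats weighing 200–350 g (α1D). Aortic rings sat in Krebs–Henseleit at 37 °C, pH 7.4, gassed with O2/CO2 19:1, at 2 g tension. Two cumulative noradrenaline curves were run 60 min apart, with 30 min antagonist incubation and continuous propranolol. Schild pA2 was taken as pKB, n ≥ 5.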

Test [17] concerns Rattus norvegicus. The test is described as follows: Hypotensive activity in normotensive Wistar rat assessed as systolic blood pressure at 5 mg/kg, iv after 20 mins (Rvb=142.5 +/- 3.6 mmHg). In kind it is functional, Artery.
The subject of test [18] is Rattus norvegicus. The test can be described thus: Hypotensive activity in normotensive Wistar rat assessed as diastolic blood pressure at 5 mg/kg, iv after 10 mins (Rvb=127 +/- 8.1 mmHg). In kind it is functional, Artery.
The test system of test [19] is Rattus norvegicus. The test is described as follows: Hypotensive activity in normotensive Wistar rat assessed as diastolic blood pressure at 5 mg/kg, iv after 60 mins (Rvb=127 +/- 8.1 mmHg). In kind it is functional, Artery.
Test [20] concerns Rattus norvegicus. The test can be described thus: Hypotensive activity in normotensive Wistar rat assessed as diastolic blood pressure at 5 mg/kg, iv after 20 mins (Rvb=127 +/- 8.1 mmHg). In kind it is functional, Artery.
For test [21], the system named is Rattus norvegicus. The test is described as follows: Hypotensive activity in normotensive Wistar rat assessed as systolic blood pressure at 5 mg/kg, iv after 5 mins (Rvb=142.5 +/- 3.6 mmHg). In kind it is functional, Artery.
Test [22] deals with Rattus norvegicus. The test is described as follows: Hypotensive activity in normotensive Wistar rat assessed as diastolic blood pressure at 5 mg/kg, iv after 5 mins (Rvb=127 +/- 8.1 mmHg). In kind it is functional, Artery.
Test [23] concerns Rattus norvegicus. The test is described as follows: Hypotensive activity in normotensive Wistar rat assessed as diastolic blood pressure at 5 mg/kg, iv after 20 mins (Rvb=126 +/- 4.6 mmHg). In kind it is functional, Artery.
Test [24] concerns Rattus norvegicus. The test can be described thus: Hypotensive activity in normotensive Wistar rat assessed as systolic blood pressure at 5 mg/kg, iv after 30 mins (Rvb=141.3 +/- 6.4 mmHg). In kind it is functional, Artery.
Test [25] has as its system Rattus norvegicus. The test is described as follows: Hypotensive activity in normotensive Wistar rat assessed as diastolic blood pressure at 5 mg/kg, iv after 10 mins (Rvb=126 +/- 4.6 mmHg). In kind it is functional, Artery.
The subject of test [26] is Rattus norvegicus. The test can be described thus: Hypotensive activity in normotensive Wistar rat assessed as diastolic blood pressure at 5 mg/kg, iv after 5 mins (Rvb=126 +/- 4.6 mmHg). In kind it is functional, Artery.
Test [27] concerns Rattus norvegicus. The test can be described thus: Hypotensive activity in normotensive Wistar rat assessed as systolic blood pressure at 5 mg/kg, iv after 5 mins (Rvb=141.3 +/- 6.4 mmHg). In kind it is functional, Artery.
The test system of test [28] is Rattus norvegicus. The test can be described thus: Hypotensive activity in normotensive Wistar rat assessed as systolic blood pressure at 2.5 mg/kg, iv after 5 mins (Rvb=125.6 +/- 7.6 mmHg). In kind it is functional, Artery.
Test [29] concerns Rattus norvegicus. The test is described as follows: Hypotensive activity in normotensive Wistar rat assessed as diastolic blood pressure at 2.5 mg/kg, iv after 30 mins (Rvb=107.2 +/- 7.3 mmHg). In kind it is functional, Artery.
For test [30], the system named is Rattus norvegicus. The test is described as follows: Hypotensive activity in normotensive Wistar rat assessed as systolic blood pressure at 2.5 mg/kg, iv after 30 mins (Rvb=125.6 +/- 7.6 mmHg). In kind it is functional, Artery.
In test [31] the test system is Rattus norvegicus. The test can be described thus: Hypotensive activity in normotensive Wistar rat assessed as systolic blood pressure at 2.5 mg/kg, iv after 60 mins (Rvb=125.6 +/- 7.6 mmHg). In kind it is functional, Artery.
Test [32] deals with Rattus norvegicus. The test can be described thus: Hypotensive activity in normotensive Wistar rat assessed as systolic blood pressure at 2.5 mg/kg, iv after 20 mins (Rvb=125.6 +/- 7.6 mmHg). In kind it is functional, Artery.
The test system of test [33] is Rattus norvegicus. The test is described as follows: Hypotensive activity in normotensive Wistar rat assessed as diastolic blood pressure at 2.5 mg/kg, iv after 5 mins (Rvb=107.2 +/- 7.3 mmHg). In kind it is functional, Artery.
For test [34], the system named is Rattus norvegicus. The test can be described thus: Hypotensive activity in normotensive Wistar rat assessed as diastolic blood pressure at 2.5 mg/kg, iv after 10 mins (Rvb=107.2 +/- 7.3 mmHg). In kind it is functional, Artery.

Take `COc1ccccc1N1CCN(CC(O)CN2CCC(c3ccccc3)(c3ccccc3)C2=O)CC1.Cl.Cl` (centres undefined): the Activity in test [1] is 125 mmHg; in test [2] it was 98 mmHg; in [3] it was 107.5 mmHg; in test [4], 102.5 mmHg; in test [5], 122 mmHg.

Take `Cl.Cl.O=C1N(CC(O)CN2CCN(c3ccccc3)CC2)CCC1(c1ccccc1)c1ccccc1` (centres undefined): the Activity in test [6] amounted to 135.5 mmHg; in test [7], 126.5 mmHg; in test [8] it was 118.6 mmHg; in test [9], 109.5 mmHg.

In the case of `Cl.Cl.O=C1N(CC(O)CN2CCN(c3ccccc3C(F)(F)F)CC2)CCC1(c1ccccc1)c1ccccc1` (centres undefined), the Activity turned out to be 122 mmHg in [10], 111 mmHg in test [11], 119 mmHg in [12] and 104 mmHg in [13].

Turning to `CCOc1ccccc1N1CCN(CC(O)CN2CCC(c3ccccc3)(c3ccccc3)C2=O)CC1.Cl.Cl` (centres undefined), in test [14], the Selectivity ratio turned out to be 10. Also, the Activity in [15] amounted to 118 mmHg; in test [17], 111 mmHg; in test [18] it was 105 mmHg; in test [19], 95.5 mmHg; in test [20], 98 mmHg; in test [21] it was 130 mmHg. Moreover, the Activity in [22] came to 117 mmHg. For the same compound, the Ratio in [16] was determined as 5.2.

As for `Cc1ccccc1N1CCN(CC(O)CN2CCC(c3ccccc3)(c3ccccc3)C2=O)CC1.Cl.Cl` (centres undefined), the Activity in [23] came to 119.7 mmHg; in test [24], 133 mmHg; in test [25], 118 mmHg; in test [26], 116.7 mmHg; in [27] it was 132.3 mmHg.

As to `COc1ccc(N2CCN(CC(O)CN3CCC(c4ccccc4)(c4ccccc4)C3=O)CC2)cc1.Cl.Cl` (centres undefined), the Activity is given as 126.6 mmHg in [28]; 88.2 mmHg in test [29]; 105.6 mmHg in test [30]; 105.8 mmHg in test [31]; 107.6 mmHg in test [32]; 107 mmHg in [33]. Further, in test [34], the Activity is given as 96.4 mmHg.
